Data: ChEMBL document CHEMBL1177710, “Structure-based drug design and optimization of mannoside bacterial FimH antagonists” (J Med Chem, 2010)

Columns and labels:
Escherichia coli [1] = assay: Inhibition of Escherichia coli FimH-mediated hemagglutinination of guinea pig red blood cells assessed as drug level required for > 90% inhibition of hemagglutinination
[2] = Displacement of 5(6)-FAM-mannoside from Escherichia coli FimH by fluorescence polarization assay
[3] = Binding affinity to Escherichia coli FimH by surface plasmon resonance assay
Escherichia coli [4] = assay: Ratio of alpha-D-heptylmannoside to compound inhibitory activity against Escherichia coli FimH-mediated hemagglutinination of guinea pig red blood cells
[5] = Binding affinity to Escherichia coli FimH by fluorescence polarization assay
Outline: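 Competitive fluorescence polarization/anisotropy assay. Compounds from 10 mM DMSO stocks were 2-fold serially diluted to 11 final concentrations of 0–10 μM, in duplicate plates. Mix: 200 nM FimH, 20 nM 5(6)-FAM-labelled mannoside tracer, 50 mM Tris, 100 mM NaCl, 1 mM EDTA, 5 μg BSA, 5 mM BME. Anisotropy was averaged over 100 readings/well and fitted to a one-site competition curve, with a mannoside positive control.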

Escherichia coli [6] = assay: Selectivity ratio of inhibition of Escherichia coli FimH-mediated hemagglutinination of guinea pig red blood cells to EC50 for Escherichia coli FimH

SMILES	Activity (Escherichia coli [1]) [µM]	EC50 [2] [µM]	further results
COc1ccc(O[C@H]2O[C@H](CO)[C@@H](O)[C@H](O)[C@@H]2O)cc1	8		
O=C1Cc2cc(O[C@H]3O[C@H](CO)[C@@H](O)[C@H](O)[C@@H]3O)ccc2O1	8		
NC(=O)c1ccccc1-c1ccc(O[C@H]2O[C@H](CO)[C@@H](O)[C@H](O)[C@@H]2O)cc1	6		
COC(=O)c1cccc(-c2ccc(O[C@H]3O[C@H](CO)[C@@H](O)[C@H](O)[C@@H]3O)cc2)c1	1	0.052	
CNS(=O)(=O)c1ccccc1-c1ccc(O[C@H]2O[C@H](CO)[C@@H](O)[C@H](O)[C@@H]2O)cc1	4		
OC[C@H]1O[C@H](Oc2ccc(-c3cccc(O)c3)cc2)[C@@H](O)[C@@H](O)[C@@H]1O	4		
CS(=O)(=O)Nc1cccc(-c2ccc(O[C@H]3O[C@H](CO)[C@@H](O)[C@H](O)[C@@H]3O)cc2)c1	2	0.097	
COC(=O)Cc1ccc(O[C@H]2O[C@H](CO)[C@@H](O)[C@H](O)[C@@H]2O)cc1	30		
CCCCCCCO[C@H]1O[C@H](CO)[C@@H](O)[C@H](O)[C@@H]1O	15	0.089	Kd [3]: 0.005 µM
CC(=O)Nc1cccc(-c2ccc(O[C@H]3O[C@H](CO)[C@@H](O)[C@H](O)[C@@H]3O)cc2)c1	2	0.07	
O=C(NCCOCCNC(=O)c1cccc(-c2ccc(O[C@H]3O[C@H](CO)[C@@H](O)[C@H](O)[C@@H]3O)cc2)c1)c1cccc(-c2ccc(O[C@H]3O[C@H](CO)[C@@H](O)[C@H](O)[C@@H]3O)cc2)c1	0.75		
O=C(NCCOCCOCCNC(=O)c1cccc(-c2ccc(O[C@H]3O[C@H](CO)[C@@H](O)[C@H](O)[C@@H]3O)cc2)c1)c1cccc(-c2ccc(O[C@H]3O[C@H](CO)[C@@H](O)[C@H](O)[C@@H]3O)cc2)c1			Ratio (Escherichia coli [4]): 8
O=C(O)c1cccc(-c2ccc(O[C@H]3O[C@H](CO)[C@@H](O)[C@H](O)[C@@H]3O)cc2)c1	4	0.099	
CC(=O)Nc1cccc(O[C@H]2O[C@H](CO)[C@@H](O)[C@H](O)[C@@H]2O)c1	12	0.16	
O=c1[nH]c2ccc(O[C@H]3O[C@H](CO)[C@@H](O)[C@H](O)[C@@H]3O)cc2o1	4		
O=[N+]([O-])c1ccc(O[C@H]2O[C@H](CO)[C@@H](O)[C@H](O)[C@@H]2O)cc1	31		
OC[C@H]1O[C@H](Oc2ccc(Cl)cc2)[C@@H](O)[C@@H](O)[C@@H]1O	32		
CCCCO[C@H]1O[C@H](CO)[C@@H](O)[C@H](O)[C@@H]1O [BUTYLALPHAMAN]	125	0.245	Kd [3]: 0.151 µM
O=[N+]([O-])c1cccc(O[C@H]2O[C@H](CO)[C@@H](O)[C@H](O)[C@@H]2O)c1	16		
O=[N+]([O-])c1ccc(-c2ccc(O[C@H]3O[C@H](CO)[C@@H](O)[C@H](O)[C@@H]3O)cc2)cc1	2		
OC[C@H]1O[C@H](OCc2ccccc2)[C@@H](O)[C@@H](O)[C@@H]1O		0.187	

SMILES	Activity (Escherichia coli [1]) [µM]	EC50 [2] [µM]	further results
OC[C@H]1O[C@H](Oc2ccccc2Cl)[C@@H](O)[C@@H](O)[C@@H]1O	4		
OC[C@H]1O[C@H](Oc2cccc(Cl)c2)[C@@H](O)[C@@H](O)[C@@H]1O	8		
O=C(c1ccccc1)c1cccc(O[C@H]2O[C@H](CO)[C@@H](O)[C@H](O)[C@@H]2O)c1	8		
N#Cc1cccc(O[C@H]2O[C@H](CO)[C@@H](O)[C@H](O)[C@@H]2O)c1	23	0.162	
NC(=O)c1cccc(-c2ccc(O[C@H]3O[C@H](CO)[C@@H](O)[C@H](O)[C@@H]3O)cc2)c1	2	0.078	
O=C(O)c1cc(C(=O)NCCCCO[C@H]2O[C@H](CO)[C@@H](O)[C@H](O)[C@@H]2O)cc(-c2c3ccc(=O)cc-3oc3cc(O)ccc23)c1	125		Kd [5]: 0.17 µM
CC(=O)Oc1cccc(O[C@H]2O[C@H](CO)[C@@H](O)[C@H](O)[C@@H]2O)c1	16		
CNS(=O)(=O)c1cccc(-c2ccc(O[C@H]3O[C@H](CO)[C@@H](O)[C@H](O)[C@@H]3O)cc2)c1	1		
OC[C@H]1O[C@H](Oc2ccc3ccccc3c2)[C@@H](O)[C@@H](O)[C@@H]1O	6		
COC(=O)c1ccc(O[C@H]2O[C@H](CO)[C@@H](O)[C@H](O)[C@@H]2O)cc1	8	0.064	
O=C(O)c1cc(C(=O)O)cc(-c2ccc(O[C@H]3O[C@H](CO)[C@@H](O)[C@H](O)[C@@H]3O)cc2)c1	2		
COC(=O)c1cc(C(=O)OC)cc(-c2ccc(O[C@H]3O[C@H](CO)[C@@H](O)[C@H](O)[C@@H]3O)cc2)c1	0.15	0.077	Selectivity ratio (Escherichia coli [6]): 2
NC(=O)c1cccc(O[C@H]2O[C@H](CO)[C@@H](O)[C@H](O)[C@@H]2O)c1	16		
N#Cc1ccccc1-c1ccc(O[C@H]2O[C@H](CO)[C@@H](O)[C@H](O)[C@@H]2O)cc1	2		
OC[C@H]1O[C@H](Oc2ccc(-c3ccccc3O)cc2)[C@@H](O)[C@@H](O)[C@@H]1O	8		
COc1cccc(-c2ccc(O[C@H]3O[C@H](CO)[C@@H](O)[C@H](O)[C@@H]3O)cc2)c1	1.5		
OCc1ccc(-c2ccc(O[C@H]3O[C@H](CO)[C@@H](O)[C@H](O)[C@@H]3O)cc2)cc1	6		
CNC(=O)c1cccc(-c2ccc(O[C@H]3O[C@H](CO)[C@@H](O)[C@H](O)[C@@H]3O)cc2)c1	1	0.075	
N#Cc1ccc(O[C@H]2O[C@H](CO)[C@@H](O)[C@H](O)[C@@H]2O)cc1	30		
COC(=O)c1cccc(O[C@H]2O[C@H](CO)[C@@H](O)[C@H](O)[C@@H]2O)c1	6	0.084	
OC[C@H]1O[C@H](Oc2ccc(-c3cccnc3)cc2)[C@@H](O)[C@@H](O)[C@@H]1O	2		

SMILES	Activity (Escherichia coli [1]) [µM]	EC50 [2] [µM]	further results
OCc1cccc(-c2ccc(O[C@H]3O[C@H](CO)[C@@H](O)[C@H](O)[C@@H]3O)cc2)c1	3		
NC(=O)c1ccc(O[C@H]2O[C@H](CO)[C@@H](O)[C@H](O)[C@@H]2O)cc1	15		
OC[C@H]1O[C@H](Oc2ccccc2)[C@@H](O)[C@@H](O)[C@@H]1O	30	0.114	
CC(=O)Nc1ccccc1O[C@H]1O[C@H](CO)[C@@H](O)[C@H](O)[C@@H]1O	125		
COC(=O)c1cc2ccc(O[C@H]3O[C@H](CO)[C@@H](O)[C@H](O)[C@@H]3O)cc2s1	2		
COC(=O)c1ccc(-c2cccc(O[C@H]3O[C@H](CO)[C@@H](O)[C@H](O)[C@@H]3O)c2)cc1	6		
Cc1ccc(O[C@H]2O[C@H](CO)[C@@H](O)[C@H](O)[C@@H]2O)cc1	8		
N#Cc1ccc(-c2ccc(O[C@H]3O[C@H](CO)[C@@H](O)[C@H](O)[C@@H]3O)cc2)cc1	8		
CS(=O)(=O)Nc1ccccc1-c1ccc(O[C@H]2O[C@H](CO)[C@@H](O)[C@H](O)[C@@H]2O)cc1	12		
N#Cc1cccc(-c2ccc(O[C@H]3O[C@H](CO)[C@@H](O)[C@H](O)[C@@H]3O)cc2)c1	1		
OC[C@H]1O[C@H](Oc2ccc(-c3ccncc3)cc2)[C@@H](O)[C@@H](O)[C@@H]1O	2		
COC(=O)c1ccc(-c2ccc(O[C@H]3O[C@H](CO)[C@@H](O)[C@H](O)[C@@H]3O)cc2)cc1	4	0.059	
COC(=O)c1cc(O[C@H]2O[C@H](CO)[C@@H](O)[C@H](O)[C@@H]2O)cc(C(=O)OC)c1	2	0.091	
CNC(=O)c1cc(C(=O)NC)cc(-c2ccc(O[C@H]3O[C@H](CO)[C@@H](O)[C@H](O)[C@@H]3O)cc2)c1	0.37	0.087	Selectivity ratio (Escherichia coli [6]): 4
N#Cc1ccccc1O[C@H]1O[C@H](CO)[C@@H](O)[C@H](O)[C@@H]1O	6		
OCc1ccccc1-c1ccc(O[C@H]2O[C@H](CO)[C@@H](O)[C@H](O)[C@@H]2O)cc1	16		
COC(=O)c1cc2cc(O[C@H]3O[C@H](CO)[C@@H](O)[C@H](O)[C@@H]3O)ccc2s1	2		
O=C(O)c1cccc(O[C@H]2O[C@H](CO)[C@@H](O)[C@H](O)[C@@H]2O)c1	60		
CC(=O)Nc1ccc(O[C@H]2O[C@H](CO)[C@@H](O)[C@H](O)[C@@H]2O)cc1	8	0.122	
